# Bioassay records: PubChem BioAssay, several laboratories
# p97 ATPase inh = human p97 ATPase inhibition. P55072. recombinant p97 ATPase, Kinase-Glo ATP luminescence, 3 h. inhibition, % at 8 µM. actives 0.42% (n = 220,000). AID 1481; in the data active = inhibition above about 15%;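 note: 0% = DMSO vehicle and 100% = wells lacking enzyme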
# PMI activator = increases human mannose-6-phosphate isomerase activity; AID 1214; activation factor at 20 µM; purified human PMI, coupled resazurin fluorescence, 20 min; hits give high values; 1 = vehicle control, 0 substrate-free wells; actives 0.005% (n = 190,000);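 active = activation factor of 2 or more at 20 µM, relative to plate controls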
# Target sequence (P34949 whole entry, looked up): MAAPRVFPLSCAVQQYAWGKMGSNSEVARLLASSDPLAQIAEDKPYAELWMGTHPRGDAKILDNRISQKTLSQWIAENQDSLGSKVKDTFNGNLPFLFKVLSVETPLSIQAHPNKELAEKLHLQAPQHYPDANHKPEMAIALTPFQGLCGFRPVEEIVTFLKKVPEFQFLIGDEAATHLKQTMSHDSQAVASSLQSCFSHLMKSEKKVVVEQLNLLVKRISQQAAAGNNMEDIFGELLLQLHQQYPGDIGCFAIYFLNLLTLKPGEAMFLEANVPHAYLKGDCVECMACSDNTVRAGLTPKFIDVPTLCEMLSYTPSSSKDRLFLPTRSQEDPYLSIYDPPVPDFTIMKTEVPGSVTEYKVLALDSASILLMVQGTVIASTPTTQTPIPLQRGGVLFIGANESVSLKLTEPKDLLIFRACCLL
# PMI act hi M6P = PMI (human) activation, high substrate; coupled PMI enzyme assay, resazurin fluorescence, 20 min; hits give high values; 1 = untreated enzyme, 0 = substrate-free blank; activation factor at 20 µM; actives 0.34% (n = 190,000);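 active = activation factor of 2 or more at 20 µM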
#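 Test system: Human PMI in coupled enzyme assay | Input: 15 ng/mL PMI | Medium: HEPES-buffered pH 7.4 with magnesium and detergent | Compound: One concentration, 20 µM, in 1% DMSO | Incubation: Enzyme reaction with compound 20 min at room temperature | Detection: Diaphorase-driven resazurin-to-resorufin fluorescence, excitation 544, emission 590 nm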
# G6PDH counter-1 = counter-screen for G6PDH assay hits: L. mesenteroides G6PDH inhibition. actives 0.12% (n = 200,000). inhibition, % at 5 µM. Purified L. mesenteroides G6PDH, diaphorase/resazurin coupled fluorescence, 45 min; in the data active = inhibition above about 50%
# Tb hexokinase = blocks Trypanosoma brucei hexokinase 1 activity; recombinant TbHK1, G6PDH-coupled NADH A340; inhibition, % at 10 µM; actives 0.11% (n = 220,000);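 active = inhibition of 50% or more in the single-dose primary screen; inactive = inhibition below 50%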
# DTT redox prof = compounds producing H2O2 with reducing agent – biochemical, NIH compound library profiling, artefact control for MLSCN library redox annotation, primary screen. activation, % at 10 µM. actives 0.03% (n = 200,000). AID 878. DTT-dependent redox cycling H2O2, phenol red/HRP absorbance; 100% = 100 µM peroxide control, 0% = buffer;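 active = activation of at least 50% relative to the plate's high and low controls in the primary single-dose screen; inactive = activation below 50%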;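 note: compound incubated with DTT at 0.8 mM final as the reducing agent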
# G6PDH counter-2 = inhibits Leuconostoc G6PDH, counter-screen for TbHK1 inhibitors; actives 7% (n = 210); inhibition, % at 10 µM; AID 2516; purified G6PDH, NADH absorbance, 1 h; shares compounds with Tb hexokinase;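 active = at least 50% inhibition in the glucose-6-phosphate dehydrogenase coupled counterscreen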
# TbHK1 confirm = confirmation of Trypanosoma brucei hexokinase 1 inhibitors. actives 10% (n = 210). AID 2560. recombinant TbHK1, G6PDH-coupled NADH A340 absorbance. shares compounds with Tb hexokinase. inhibition, % at 10 µM;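 active = inhibition of at least 50% in both of the two screening runs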;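 note: 0% and 100% set by the maximum and minimum signal control wells on each plate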
# * hit, by the source's call; ? = inconclusive; . = no result given. In the library only some 0.91% were active in any assay of this set; here they are far more common.
SMILES,p97 ATPase inh,PMI activator,PMI act hi M6P,G6PDH counter-1,Tb hexokinase,DTT redox prof,G6PDH counter-2,TbHK1 confirm
Cc1occc1-c1nnc(SCC(=O)N2CCOCC2)n1CCc1ccccc1,0.1,0.9,0.9,-20.1,54.4*,-0.5,-9.7,-1.6
Oc1ccccc1/C=N/Nc1cccc2cccnc12,1.8,1.3,1.8,5.4,-4.2,4.3,.,.
O=C(Nc1ccc2c(c1)OCO2)C1CCCN(S(=O)(=O)c2cccs2)C1 (stereo not given),-1.1,1.1,0.9,13.9,54.9*,-1.6,2.2,-5.1
O=C(Nc1ccc2c(c1)OCCO2)C1CCCN(S(=O)(=O)c2cccs2)C1 (stereo not given),-6.6,1.1,1,13.3,57.8*,-1.4,-0.5,-3.0
c1cc(-c2nnc(-c3ccncc3)o2)ccn1,-3.8,1,1,11.4,74.4*,19.7,-7.0,-7.3
CCOCCCNC(=O)C(NC(=O)c1cnccn1)c1ccc(C)cc1 (stereo not given),-4.2,0.9,1,1.8,55.5*,0.1,-4.7,2.7
Cc1oc(-c2ccccc2Cl)nc1CSc1nc2c(c(=O)[nH]1)CCC2,2.3,1,0.9,14.9,-3.7,0.7,.,.
COc1cc2cccc(OC)c(=O)c2c(O)c1OC,9.2,0.9,1,7.1,-4.5,-0.3,.,.
CCC1(C)Cc2c(C#N)c(N)sc(=S)c2CO1 (stereo not given),2.1,1.3,1.3,13.8,82.7*,1.5,72.5*,?
CC1(C)CC(Nc2ccc(Nc3ccccc3)cc2)CC(C)(C)N1,-3.9,.,.,.,7.8,.,.,.
O=C(CCC(=O)Nc1ccc(Oc2ccccc2)cc1)NCCO,0.0,1.1,1,2.5,50.3*,11.4,-9.8,1.6
COc1ccc(CNC2=CC(=O)CC(C)(C)C2)cc1,1.8,1.1,1.1,11.3,57.0*,-0.6,-2.1,-2.8
C1CCN=C(Nc2nn[nH]n2)CC1,4.9,1.1,1.2,8.5,54.8*,4.7,-5.3,-9.8
CCc1nnc(NC(=O)C2CCCN(S(=O)(=O)c3ccc(OC)cc3)C2)s1 (stereo not given),2.8,.,.,9.7,-3.4,0.2,.,.
COc1ccc2[nH]c3c(Cl)ncnc3c2c1,2.1,0.9,1,0.6,3.8,0.1,.,.
O=C(O)c1ccc(N/N=C/C(Br)=C/c2ccccc2)cc1,14.7*,.,.,.,-51.9,.,.,.
COc1ccc(/C=N/N2C(=N)SCC2=O)cc1,-6.0,.,.,.,-45.5,.,.,.
COc1ccc(OC)c(/C(C)=N/Nc2ccc(C(=O)O)cc2)c1,0.5,1.5,1.7,8.8,-24.2,1.2,.,.
CCCN1CCC(=NNc2ccc(C(=O)O)cc2)CC1,-3.0,1.8,3*,6.5,-1.8,-0.2,.,.
COC(=O)c1ccc2c(c1O)C(=O)c1ccccc1C2=O,-0.5,1,1.2,53.1*,-9.1,0.4,.,.
CCc1cccc(NC(=O)NC2CCCCC2)c1,-2.4,0.8,0.9,8.8,59.8*,1.1,-4.8,5.0
Cc1ccc(Nc2cc(=O)oc3ccccc23)c(C)c1,1.5,1,1.1,0.9,55.1*,0.3,8.3,3.9
Cc1ccccc1N=Nc1ccc(O)c2ncccc12,0.6,1.1,0.7,4.2,64.5*,0.0,-3.6,-7.7
Cc1cc(C(=O)CN2C(=O)NC3(CCCCC3)C2=O)c(C)n1-c1ccc2c(c1)OCO2,1.6,0.9,1,6.2,0.5,0.3,.,.
